Results on nine molecules are retold here after paper PMC5065790 (Bioorganic & medicinal chemistry, 2016).

Assay [1] concerns the target HIV-1 MA protein (Human immunodeficiency virus type 1 group M subtype B, UniProt P12493). Kind of assay: HIV-1 MA crosslinking, dimer/monomer immunoblot. The format is biochemical. Conditions: 30 µM MA, 50 µM compound. The procedure, abridged:
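Purified HIV-1 MA at 30 µM in 25 mM sodium phosphate (pH 7.8) plus 50 mM NaCl, incubated 2 h at 25°C with or without 50 µM test compound. Dimer and monomer bands were then measured, and percentage MA crosslinking was derived from them.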
On the technique in general: Immunoblotting shows a protein as a band on a membrane.

Assay [2] deals with HIV-1 virus particles. Briefly: Inactivation of GFP-transducing HIV-1. Conditions: 1 mM, virus treated 1 h at 37°C, HEK293T cells, 48 h. In kind it is cell-based.
In assay [3] the test system is HIV-1. Conditions: ref [21]–[3]; cited from earlier work.
In assay [4] the test system is HIV-1 virus particles. Briefly: Inactivation of luciferase-transducing HIV-1. The format is cell-based. The conditions noted are these: 1 mM, virus treated 1 h at 37°C, HEK293T cells, 48 h.
The target in assay [5] is HIV-1 MA-RNA binding (Human immunodeficiency virus type 1 group M subtype B, UniProt P12493). Briefly: Fluorescence polarization. The conditions noted are these: screen of 50,000 compounds.
Assay [6] can be described thus: Peptide crosslinking analysis. Conditions: 0.1 mM peptide, 1 mM compound, 2 h 25°C, reducing SDS-PAGE. The format is biochemical.
Assay [7] deals with soluble guanylate cyclase. The conditions noted are these: read-out: IC50 concentrations; ref [8]–[9]; cited from earlier work.
The subject of assay [8] is leukotriene synthesis. Conditions: read-out: IC50 concentrations; ref [8]–[9]; cited from earlier work.
The test system of assay [9] is HIV-1 PrGag in immature virus particles. Briefly: Virus crosslink analysis, immature HIV-1 particles. In kind it is biochemical. Conditions: 1 mM compound, 1 h at 25°C.

Take `COC1=C(Cl)C(=O)c2ncccc2C1=O` [Compound 81048, 7-chloro-6-methoxy-5,8-quinolinedione]: the “MA dimer formation (in words)” value in assay [1] was “significant levels of dimer formation”.

Consider `c1ccc(SSc2ccccn2)nc1` [Aldrithiol-2, 2,2'-dipyridyldisulfide], for which, in assay [2], the “virus infection levels (GFP-positive cells, in words)” value is “dramatically reduced virus infection levels”. For the same molecule, the “concentrations that inactivate HIV-1” value in assay [3] was 300 to 1000 µM. Also, the “virus infectivity level after treatment (luciferase, in words)” value in [4] is on record as “nearly mock-infection levels”.

`O=C1C(Cl)=C(Cl)C(=O)c2ncccc21` [Compound 81047, 6,7-dichloro-5,8-quinolinedione]: the “inhibition of MA-RNA binding in library screen (in words)” value in assay [5] is on record as “potently inhibited MA-RNA binding”. In assay [1], the “MA dimer formation (in words)” value was “efficiently formed dimers”.

Consider `O=C1C=CC(=O)N1CCN1C(=O)C=CC1=O` [BMOE, bis-maleimidoethane], for which the peptide dimer formation result in assay [6] is recorded as “yielded dimers”.

`O=C1C=CC(=O)c2cnccc21` [Compound 76882, 5,8-isoquinolinedione]: the “MA dimer formation (in words)” value in assay [1] is on record as “efficiently formed dimers”.

As for `O=C1C(Nc2ccccc2)=CC(=O)c2ncccc21` [LY83583, 6-anilino-5,8-quinolinequinone], the IC50 in [7] and in assay [8] was 1000 to 2000 nM throughout.

For the molecule `O=C1C=CC(=O)N1CCCCCCN1C(=O)C=CC1=O` [BMH, 1,6-bis-maleimidohexane, reference compound], in assay [6], the peptide dimer formation entry is given as “yielded dimers”. Also, the “HIV-1 PrGag dimer band” value in [9] was “a dimer band was observed”.

On to `O=C1C(Cl)=C(Cl)C(=O)c2ccccc21` [Compound 537, 2,3-dichloronaphthoquinone], for which the peptide dimer formation result in assay [6] is “yielded dimers”. Moreover, the “MA dimer formation (in words)” value in assay [1] is given as “efficiently formed dimers”. For the same molecule, the “HIV-1 PrGag dimer band” value in [9] is “showed the HIV-1 PrGag dimer band”.

Take `COC1=C(Br)C(=O)c2ncccc2C1=O` [Compound 102729, 7-bromo-6-methoxy-5,8-quinolinedione]: the “MA dimer formation (in words)” value in assay [1] was “significant levels of dimer formation”. Moreover, the “HIV-1 PrGag dimer band” value in [9] is given as “to lower extents”.
